Source: ChEMBL document CHEMBL5241063, “Synthetic and medicinal perspective of quinolines as antiviral agents” (Eur J Med Chem, 2021)

Experiments:
[1] = Inhibition of HIV-1 integrase; parameters: species or system Human immunodeficiency virus 1
[2] = target: Human immunodeficiency virus type 1 reverse transcriptase (Human immunodeficiency virus 1, UniProt Q72547); assay: Inhibition of HIV-1 reverse transcriptase incubated for 90 mins by liquid scintillation counting analysis
[3] = Cytotoxicity against human RD cells by neutral red method; type: toxicity, cell-based
SNB-19 = assay: (§1) Cytotoxicity against human SNB-19 cells incubated for 24 hrs; type: toxicity, cell-based; settings: snb-19, 24 h
Vero = assay: (§2) Cytotoxicity against african green monkey Vero cells incubated for 48 hrs; type: toxicity, cell-based; settings: chlorocebus sabaeus, vero, 48 h
[4] = test system: Human immunodeficiency virus 1; assay: Antiviral activity against HIV-1 IIIB infected in human MT2 cells assessed as inhibition of viral replication by p24 ELISA method; type: functional, organism-based; settings: Human immunodeficiency virus 1, IIIB
[5] = test system: Human immunodeficiency virus 1; assay: Antiviral activity against HIV-1 92US657 infected in human MT2 cells assessed as inhibition of viral infection; type: functional, organism-based; settings: Human immunodeficiency virus 1, 92US657, MT2
[6] = test system: Human immunodeficiency virus 1; assay: Antiviral activity against HIV-1 infected in human HeLa P4 cells assessed as inhibition of viral particles production; type: functional, organism-based; settings: Human immunodeficiency virus 1, HeLaP4
enterovirus D68 = assay: Antiviral activity against Enterovirus D68 US/KY/14-18953 infected in human RD cells assessed as reduction in virus induced cytopathic effect; type: functional, organism-based; settings: Enterovirus D, US/KY/14-18953, RD
[7] = Selectivity index, ratio of CC50 for cytotoxicity against human RD cells to EC50 for antiviral activity against Enterovirus D68 US/KY/14-18953 infected in human RD cells; type: toxicity, cell-based; settings: read-out: Ratio CC50/EC50
[8] = test system: Human immunodeficiency virus 1; assay: Anti-HIV activity against HIV-1 NL4.3 infected in human MT2 cells measured after 7 days by MTT assay; type: functional, organism-based; settings: Human immunodeficiency virus 1, NL4.3, MT2, 168 h
[9] = test system: Human immunodeficiency virus 1; assay: Anti-HIV activity against HIV-1 NL4.3 infected in human MT2 cells measured after 48 hrs by luminescence based assay; type: functional, organism-based; settings: Human immunodeficiency virus 1, NL4.3, MT2, 48 h
Ebolavirus = assay: Antiviral activity against recombinant VSV-deltaG pseudotyped GFP-tagged EBOV infected in human Huh-7 cells preincubated with cells for 1 hr followed by viral infection and measured after 16 hrs by […] assay; type: functional, organism-based; settings: Orthoebolavirus
[10] = Selectivity index, ratio of CC50 for cytotoxicity against human Huh-7 cells to IC50 for antiviral activity against recombinant VSV-deltaG pseudotyped GFP-tagged EBOV infected in human Huh-7 cells; type: toxicity, cell-based; settings: read-out: Ratio CC50/IC50
[11] = test system: Human immunodeficiency virus 1; assay: Antiviral activity against HIV-1 infected in human CEM-SS cells assessed as reduction in virus induced cytopathic effect by XTT assay; type: functional, organism-based; settings: Human immunodeficiency virus 1, CEM-SS
[12] = Cytotoxicity against human CEM-SS cells assessed as inhibition of cell growth; type: toxicity, cell-based
Zika virus = assay: Antiviral activity against ZIKV PRVABC59; type: functional, organism-based
Method in brief: (§3)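 Human glioblastoma SNB-19 cells were infected with ZIKV strain PRVABC59 at MOI 1. Virus production was measured by titer assay in Vero cells. Niclosamide served as positive and quality control in each antiviral assay.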

[13] = as §1; type: toxicity, cell-based; settings: SNB-19 cells
[14] = as §2; type: toxicity, cell-based; settings: chlorocebus sabaeus, Vero cells
[15] = Selectivity index, ratio of CC50 for cytotoxicity against human SNB-19 cells to EC50 for antiviral activity against ZIKV PRVABC59; type: toxicity, cell-based; settings: read-out: Ratio CC50/EC50; method in brief: as §3
[16] = Selectivity index, ratio of CC50 for cytotoxicity against african green monkey Vero cells to EC50 for antiviral activity against ZIKV PRVABC59; type: toxicity, cell-based; settings: read-out: Ratio CC50/EC50
dengue virus type 2 = assay: Antiviral activity against Dengue virus serotype 2 infected in african green monkey Vero cells assessed as reduction in virus yield preincubated for 1 hr followed by replacement with medium containing compounds and measured after 48 hrs by crystal violet staining based plaque assay; type: functional, organism-based
[17] = Cytotoxicity against african green monkey Vero cells incubated for 48 hrs by CellTiter-Glo luminescence based assay; type: toxicity, cell-based; settings: chlorocebus sabaeus
[18] = Cytotoxicity against african green monkey Vero E6 cells by CCK8 assay; type: toxicity, cell-based, Vero C1008; settings: chlorocebus sabaeus
[19] = test system: Human immunodeficiency virus 1; assay: Antiviral activity against HIV-1 infected in human H9 cells assessed as inhibition of viral replication; type: functional, organism-based; settings: Human immunodeficiency virus 1, H9

O=C(NNc1ccc([N+](=O)[O-])cc1[N+](=O)[O-])c1ccc2ccc(C(=O)O)c(O)c2n1
IC50 [1]: 3000 nM

COc1cc(/C=C/c2ccc3ccc(C(=O)O)c(O)c3n2)cc(O)c1O
IC50 [1]: 700 nM

O=C(O)c1ccc2ccc(/C=C/c3ccc(O)c(O)c3)nc2c1O
IC50 [1]: 2400 nM

O=C(O)c1ccc2ccc(/C=C/c3ccccc3)nc2c1O
IC50 [1]: 5300 nM

CC(C)[C@H]1C(=O)OC[C@@H](NC(=O)c2nc3ccccc3cc2O)C(=O)N2CCCC[C@H]2C(=O)NCC(=O)N(C)CC(=O)N(C)[C@@H](C(C)C)C(=O)OC[C@@H](NC(=O)c2nc3ccccc3cc2O)C(=O)N2CCCC[C@H]2C(=O)NCC(=O)N(C)CC(=O)N1C
IC50 [2]: 0.13 nM

CCN(CC)CCNC(=O)c1cc(OC(C)C)nc2ccccc12
CC50 [3]: 11200 nM

C=C1CC[C@@H]2[C@](C)(CO)[C@H](O)CC[C@@]2(C)[C@@H]1C/C=C1/C(=O)OC[C@@H]1Oc1c(Cl)cc(Cl)c2cccnc12
CC50 (SNB-19): > 100000 nM | CC50 (Vero): > 100000 nM

C=C1CC[C@@H]2[C@](C)(CO)[C@H](O)CC[C@@]2(C)[C@@H]1C/C=C1/C(=O)OC[C@@H]1Oc1cccc2ccc(C)nc12
CC50 (SNB-19): > 100000 nM

Cc1cccc2cc(/C=C3\NC(=O)N(Cc4ccccc4)C3=O)c(Cl)nc12
EC50 [4]: 148 nM | EC50 [5]: 520 nM

COc1cc(/C=C/c2ccc3c(C(=O)O)cc(C(=O)O)c(O)c3c2)cc(O)c1O
IC50 [6]: 1600 nM

CN(C)CCNC(=O)c1cc(Oc2ccccc2)nc2ccccc12
EC50 (enterovirus D68): 400 nM | CC50 [3]: 73700 nM | selectivity ratio [7]: 184

COc1nc2ccccc2cc1/C=C1\NC(=O)N(Cc2ccccc2)C1=O
EC50 [4]: 1410 nM | EC50 [5]: 520 nM

Cc1ccc2cc(/C=C3\NC(=O)N(Cc4ccccc4)C3=O)c(Cl)nc2c1
EC50 [4]: 710 nM | EC50 [5]: 520 nM

COc1ccc2nc(OC)c(/C=C3\NC(=O)N(CCc4ccccc4)C3=O)cc2c1
EC50 [4]: 1510 nM | EC50 [5]: 520 nM

O=C1N/C(=C\c2cc3ccccc3nc2Cl)C(=O)N1Cc1ccccc1
EC50 [4]: 50600 nM | EC50 [5]: 520 nM

COc1ccc2cc(/C=C3\NC(=O)N(CCc4ccccc4)C3=O)c(Cl)nc2c1
EC50 [4]: 460 nM | EC50 [5]: 520 nM

COc1ccc2nc(Cl)c(/C=C3\NC(=O)N(Cc4ccccc4)C3=O)cc2c1
EC50 [4]: 1960 nM | EC50 [5]: 520 nM

Cc1ccc2cc(/C=C3\NC(=O)N(CCc4ccccc4)C3=O)c(Cl)nc2c1
EC50 [4]: 2550 nM | EC50 [5]: 520 nM

COc1cc(OC)c2ccc(-c3cccc([N+](=O)[O-])c3)nc2c1
IC50 [8]: 18500 nM

COc1cc2c(c(OC)c1)[C@@H](N1CCCC1=O)C[C@@H](c1cccc(N)c1)N2
IC50 [9]: 50000 nM

CCN(CC)Cc1cc(Nc2ccnc3cc(I)ccc23)ccc1O
IC50 (Ebolavirus): 640 nM | selectivity ratio [10]: > 130

Nc1cccc([C@@H]2C[C@H](N3CCCC3=O)c3ccccc3N2)c1
IC50 [9]: 50000 nM

O=C1N/C(=C\c2cc3ccccc3nc2Cl)C(=O)N1CCc1ccccc1
EC50 [4]: 2920 nM | EC50 [5]: 520 nM

Cc1ccc2nc(Cl)c(/C=C3\NC(=O)N(Cc4ccccc4)C3=O)cc2c1
EC50 [4]: 5540 nM | EC50 [5]: 520 nM

CN(C)CCNC(=O)c1cc(Oc2ccccc2)nc2ccc(F)cc12
EC50 (enterovirus D68): 600 nM

O=C1N/C(=C\c2cccc3ccccc23)C(=O)N1CCc1ccccc1
EC50 [4]: 1930 nM | EC50 [5]: 520 nM

Cc1ccc2nc(Cl)c(/C=C3\NC(=O)N(CCc4ccccc4)C3=O)cc2c1
EC50 [4]: 22800 nM | EC50 [5]: 500 nM

C=CC(C)(C)C1(CC=C(C)C)C(=O)Nc2ccccc2C1OCC=C(C)C (centres undefined)
EC50 [11]: 1640 nM | IC50 [12]: 26900 nM

COc1nc2ccccc2cc1/C=C1\NC(=O)N(CCc2ccccc2)C1=O
EC50 [4]: 420 nM | EC50 [5]: 520 nM

COc1ccc2nc(Cl)c(/C=C3\NC(=O)N(CCc4ccccc4)C3=O)cc2c1
EC50 [4]: 1010 nM | EC50 [5]: 520 nM

Cc1cc(C)c2c(c1)N[C@H](c1cccc(N)c1)C[C@@H]2N1CCCC1=O
IC50 [9]: 50000 nM

COc1ccc2nc(OC)c(/C=C3\NC(=O)N(Cc4ccccc4)C3=O)cc2c1
EC50 [4]: 270 nM | EC50 [5]: 520 nM

CCCCCCCCN(C)Cc1cc(Nc2ccnc3cc(I)ccc23)ccc1O
IC50 (Ebolavirus): 260 nM | selectivity ratio [10]: > 100

CCCCCCNCc1cc(Nc2ccnc3cc(Cl)ccc23)ccc1O
IC50 (Ebolavirus): 290 nM

CN(C)CCNC(=O)c1cc(Oc2cccs2)nc2ccccc12
EC50 (enterovirus D68): 40 nM | selectivity ratio [7]: > 600

CCCCN(CCCC)Cc1cc(Nc2ccnc3cc(Cl)ccc23)ccc1O
IC50 (Ebolavirus): 720 nM | selectivity ratio [10]: > 130

C=C1CC[C@H]2[C@@](C)(CCC(O)[C@@]2(C)CO)[C@@H]1C/C=C1/C(=O)OC[C@H]1Oc1cccc2cccnc12 (some centres undefined)
EC50 (Zika virus): 11000 nM | CC50 at 24 h [13]: 60100 nM | CC50 at 48 h [14]: 22800 nM | selectivity ratio [15]: 5.5 | selectivity ratio [16]: 2.1

Cc1cccc2cc(/C=C3\NC(=O)N(CCc4ccccc4)C3=O)c(Cl)nc12
EC50 [4]: 500 nM | EC50 [5]: 520 nM

CC(C)c1ccc2c(Cl)cc(Cl)c(O)c2n1
IC50 (dengue virus type 2): 3030 nM | CC50 at 48 h [17]: 16100 nM

O=C(NCCN1CCCC1)c1cc(Oc2cccs2)nc2ccccc12
EC50 (enterovirus D68): 60 nM | selectivity ratio [7]: > 600

O=C(O)/C=C\c1cc(C(=O)O)c(O)c2cc(/C=C/c3ccc(O)c(O)c3)ccc12
IC50 [6]: 35000 nM

CN(C)CCNC(=O)c1cc(Oc2ccccc2)nc2ccc(Cl)cc12
EC50 (enterovirus D68): 1200 nM

CCN(CC)Cc1cc(Nc2c(Oc3ccccc3)cnc3cc(Cl)ccc23)ccc1O
IC50 (Ebolavirus): 730 nM

CC(C)Oc1ccc2cc(/C=C3\NC(=O)N(CCc4ccccc4)C3=O)c(Cl)nc2c1
EC50 [4]: 330 nM | EC50 [5]: 520 nM

O=C1N/C(=C\c2cccc3ccccc23)C(=O)N1Cc1ccccc1
EC50 [4]: 1520 nM | EC50 [5]: 520 nM

CC(C)Cc1ccc2c(Cl)cc(Cl)c(O)c2n1
IC50 (dengue virus type 2): 490 nM | CC50 at 48 h [17]: 19400 nM

O=C(NCc1ccc(O)c(O)c1)c1ccc2ccc(C(=O)O)c(O)c2n1
IC50 [1]: 5000 nM

O=C(NCc1ccc(O)c(O)c1O)c1ccc2ccc(C(=O)O)c(O)c2n1
IC50 [1]: 1500 nM

COc1cc(NC(=O)c2ccc3ccc(C(=O)O)c(O)c3n2)cc(O)c1O
IC50 [1]: 6500 nM

CCN(CC)Cc1cc(Nc2ccnc3cc(Cl)ccc23)ccc1O [AMODIAQUINE]
selectivity ratio [10]: 37

C=CC(C)(C)C1(CC=C(C)C)C(=O)Nc2ccccc2C1=O (centres undefined) [BUCHAPINE]
IC50 [12]: 29000 nM

CCN(CC)CCCC(C)Nc1ccnc2cc(Cl)ccc12 (centres undefined) [CHLOROQUINE]
CC50 [18]: 250000 nM

COc1c2ccc(O)cc2nc2occc12 [CONFUSAMELINE]
EC50 [19]: < 5850 nM

COc1c2ccoc2nc2c(OC)cccc12 [GAMMA-FAGARINE]
EC50 [19]: < 5850 nM

COc1c2[nH]c3occc3c(OC)c-2ccc1=O [HAPLOPINE]
EC50 [19]: < 5850 nM

CCN(CCO)CCCC(C)Nc1ccnc2cc(Cl)ccc12 (centres undefined) [HYDROXYCHLOROQUINE]
CC50 [18]: 273000 nM
